Eight molecules from ChEMBL document CHEMBL2434895, “Design and application of a rigid quinazolone scaffold based on two-face Bim α-helix mimicking” (Eur J Med Chem, 2013) can be followed below.

Experiment [1] addresses Induced myeloid leukemia cell differentiation protein Mcl-1 (Homo sapiens, UniProt Q07820). Briefly: Displacement of FAM-Bid BH3 peptide from recombinant Mcl-1 (unknown origin) expressed in Escherichia coli BL21 after 10 mins by fluorescence polarization assay. In outline: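 Mcl-1 FP competition: 55 nM protein with 20 nM FAM-Bid BH3 peptide in 25 mM Tris pH 8.0, 150 mM NaCl, 2 min preincubation. Compounds added as serial dilutions from 10 mM DMSO stock, 10 min incubation, polarization measured. Tracer Kd 13 nM. Ki derived by Wang FP-assay equation.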
A general note: In fluorescence polarisation assays a small probe gives low polarisation when free and higher when bound to something large.

For experiment [2], the target named is Apoptosis regulator Bcl-2 (Homo sapiens, UniProt P10415). Put plainly: Displacement of FAM-Bid BH3 peptide from recombinant Bcl-2 (unknown origin) expressed in Escherichia coli BL21 after 10 mins by fluorescence polarization assay.
Apoptosis regulator Bcl-2, sequence (P10415 whole entry): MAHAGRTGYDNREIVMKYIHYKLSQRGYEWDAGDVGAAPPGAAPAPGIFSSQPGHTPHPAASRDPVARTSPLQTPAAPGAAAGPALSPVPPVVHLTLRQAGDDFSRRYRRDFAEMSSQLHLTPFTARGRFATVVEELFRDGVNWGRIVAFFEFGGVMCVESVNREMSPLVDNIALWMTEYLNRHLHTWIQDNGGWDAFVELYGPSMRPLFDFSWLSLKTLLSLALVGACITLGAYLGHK

Induced myeloid leukemia cell differentiation protein Mcl-1, sequence (Q07820 whole entry): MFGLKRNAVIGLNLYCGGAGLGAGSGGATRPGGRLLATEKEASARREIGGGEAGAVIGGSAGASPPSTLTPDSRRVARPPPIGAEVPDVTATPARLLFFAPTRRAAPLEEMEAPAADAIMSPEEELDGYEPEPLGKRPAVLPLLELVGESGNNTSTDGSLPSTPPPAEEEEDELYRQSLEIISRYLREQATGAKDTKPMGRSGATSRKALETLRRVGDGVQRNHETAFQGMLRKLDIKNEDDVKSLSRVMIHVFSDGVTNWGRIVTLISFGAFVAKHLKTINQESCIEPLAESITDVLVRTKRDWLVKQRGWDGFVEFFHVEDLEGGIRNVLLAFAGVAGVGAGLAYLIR

Take `O=C1c2ccccc2C(=O)c2c1cc(O)c(O)c2O`: the Ki – broadly, the dissociation constant of the complex between target and ligand, obtained from inhibition or displacement – in experiment [1] stood at 1210 nM; in experiment [2], 1320 nM.
For `CC(C)c1ccc(O)c(Cn2c(-c3ccccc3)nc3c(O)c(O)c(O)cc3c2=O)c1`, in that order: 609 nM and 1110 nM.
Regarding `CCCCNC(=O)c1cc(O)c(O)c(O)c1NC(=O)c1ccccc1`, the results for the Ki in experiment [1] and in experiment [2] were 1980 nM and 1920 nM, respectively.
For `O=C(Nc1c(C(=O)NCc2ccccc2)cc(O)c(O)c1O)c1ccccc1`, in that order: 2820 nM and 1320 nM.
The matching figures for `O=C(Nc1c(C(=O)NCCCc2ccccc2)cc(O)c(O)c1O)c1ccccc1`: 3240 nM and 8040 nM.
For `O=c1[nH]cnc2c(O)c(O)c(O)cc12`, in that order: 5980 nM and 9280 nM.
Consider `O=c1c2cc(O)c(O)c(O)c2nc(-c2ccccc2)n1Cc1ccccc1`, for which the Ki was 1210 nM in experiment [1] and 959 nM in experiment [2].
For the molecule `Cc1ccc(O)c(Cn2c(-c3ccccc3)nc3c(O)c(O)c(O)cc3c2=O)c1`, the results for the Ki in experiment [1] and in experiment [2] were 123 nM and 179 nM, respectively.
